Experimental data from publication PMC3988263 (European journal of pharmacology, 2011).

Assays:
[1] = test system: mice (sedation/motor function); assay: Horizontal wire test of behavioral toxicity; format: in vivo, mouse
[2] = test system: GABAA receptor α1-null mice (tremor); assay: Tremor measurement in the GABAA receptor α1-null model; format: in vivo, mouse; settings: for tremor reduction compared to baseline: 20 mg/kg i.p., 30 min after drug, tail suspension
[3] = test system: mouse liver microsomes (cytochrome P450, harmaline O-demethylation); assay: Harmaline O-demethylation to harmalol in mouse liver microsomes; format: in vitro ADME
[4] = test system: mice (retention time on inverted wire grid); assay: Inverted grid test of behavioral toxicity; format: in vivo, mouse
[5] = test system: human CYP2D6; settings: ref Bui et al., 2008; cited from earlier work
[6] = test system: CYP3A (mouse liver microsomes)
[7] = test system: mice (sedation or ataxia); assay: Gross observation in open fields; format: in vivo, mouse; settings: doses below 200 mg/kg
[8] = test system: pentylenetetrazol model; settings: ref Handforth et al., 2010; cited from earlier work
[9] = test system: high voltage calcium channels; settings: at 100 µM; ref Huang et al., 2004; Li et al., 2005; cited from earlier work
[10] = test system: human recombinant CYP3A4; settings: ref Bui et al., 2008; cited from earlier work
[11] = test system: harmaline-induced tremor in ICR mice; assay: Tremor measurement in the harmaline model; format: in vivo, mouse; settings: harmaline 20 mg/kg
In short: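 Male ICR mice (20–24 g) sat on a motion-sensing platform; 20 min baseline, then harmaline 20 mg/kg, then test compound or saline vehicle 15 min later (time 0); 100 min recording; 5–6 mice/group. Read-out was 10–16 Hz motion power as % of 0–33 Hz power over 20–60 and 60–100 min. Reduction = 100×(1−[(DT−DB)/(mean VT−mean VB)]) versus vehicle group; repeated-measures ANOVA.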

[12] = test system: blood pressure; settings: ref Dogrul et al., 2003; cited from earlier work
[13] = test system: cytochrome P450 (harmaline O-demethylation to harmalol); assay: Harmaline O-demethylation to harmalol in mouse liver microsomes; format: in vitro ADME; settings: mouse, mouse liver microsomes, pH 7.5, probe harmaline (10 µM)
[14] = ref Ertel and Clozel, 1997; cited from earlier work
[15] = 12.5 mg/kg i.p., 20–60 min post-drug
[16] = 12.5 mg/kg i.p., 60–100 min post-drug

CC(C)[C@H]1c2ccc(F)cc2CC[C@@]1(CCN(C)CCCc1nc2ccccc2[nH]1)OC(=O)C1CC1.Cl.Cl [NNC 55-0396, (1S,2S)-2-(2-(N-[(3-benzimidazol-2-yl)propyl]-N-methylamino)ethyl)-6-fluoro-1,2,3,4-tetrahydro-1-isopropyl-2-naphtyl cyclopropanecarboxylate dihydrochloride]
dose at which 3/6 failed the horizontal wire test ([1]; mouse, in vivo, ip): 300 mg/kg
maximal dose at which 6/6 mice passed the horizontal wire test ([1]; mouse, in vivo, ip): 200 mg/kg
tremor reduction compared to baseline [2]: 49.2%
effect on the tremor motion power peak ([2]; 40 mg/kg i.p., individual α1-null mouse, retest 30 min later): suppressed the tremor motion power peak
Ki [3]: 950 nM
Ki for harmaline O-demethylation relative to mibefradil [3]: approximately three-fold higher
O-demethylation of harmaline, percentage of normal (mean ± S.D.) ([3]; drug 100 nM, 10 µM harmaline, mouse liver microsomes): 103.7 ± 12.8%
O-demethylation of harmaline, percent of normal (mean ± S.D.) ([3]; drug 10 µM, 10 µM harmaline, mouse liver microsomes): 46.6 ± 5.3%
appearance (sedation) of drug/harmaline mice ([4]; drug 20 mg/kg i.p. then harmaline 20 mg/kg s.c.): did not appear sedated
retention on the inverted grid compared with vehicle/harmaline mice ([4]; mouse, in vivo): better than vehicle/harmaline mice
Ki for human CYP2D6 relative to mibefradil [5]: one-fourth that of mibefradil
Ki [6]: 710 nM
Ki for testosterone 6-β-hydroxylation relative to mibefradil [6]: over five-fold higher
gross observations in open fields: sedation or ataxia [7]: did not reveal sedation or ataxia
anti-seizure efficacy [8]: anti-seizure efficacy
effect against high voltage calcium channels [9]: no effect
fold higher Ki than mibefradil [10]: 9 fold
tremor generation reduced compared to the vehicle group [11, 15]: 48.5 ± 12.4%
tremor generation reduced compared to the vehicle group [11, 16]: 48.9 ± 13.6%
tremor generation reduced compared to the vehicle group ([11]; 20 mg/kg i.p., 20–60 min post-drug): 73.6 ± 20.1%
tremor generation reduced compared to the vehicle group ([11]; 20 mg/kg i.p., 60–100 min post-drug): 85.1 ± 29.1%

COc1ccc2c3c([nH]c2c1)C(C)=NCC3 [harmaline]
retention time on the wire grid compared with vehicle/vehicle controls ([4]; vehicle-pre-treated mice, harmaline 20 mg/kg s.c., test 30 min later): reduced retention times on the wire grid

COCC(=O)O[C@]1(CCN(C)CCCc2nc3ccccc3[nH]2)CCc2cc(F)ccc2[C@@H]1C(C)C [mibefradil]
maximal dose at which 6/6 mice passed the horizontal wire test ([1]; i.p., tested at 10-min intervals for 1.5 h): 20 mg/kg
dose at which 3/6 failed the horizontal wire test ([1]; mouse, in vivo, ip, 1.5 h): 30 mg/kg
tremor reduction compared to baseline [2]: no effect on tremor
dose reported to produce severe hypotension [12]: 30 mg/kg
Ki at 20 min [13]: 290 nM
Ki for harmaline O-demethylation relative to NNC 55-0396 ([3]; mouse liver microsomes): less than a third that of NNC 55-0396
crossing of the blood–brain-barrier [14]: does not cross the blood–brain-barrier
appearance (sedation) of drug/harmaline mice ([4]; mouse, in vivo): appeared sedated
retention on the inverted grid compared with vehicle/harmaline mice ([4]; mouse, in vivo): worse retention
tremor generation reduced compared to the vehicle group [11, 15]: 23.1 ± 3.9%
tremor generation reduced compared to the vehicle group [11, 16]: 20.8 ± 11.5%
